The results in this text go back to ChEMBL document CHEMBL1287776, “Synthesis and biological evaluations of P4-benzoxaborole-substituted macrocyclic inhibitors of HCV NS3 protease” (Bioorg Med Chem Lett, 2010).

The species named for series [1] is Rattus norvegicus. In words: Metabolic absorption in rat. The class given is ADME, organism-based. Conditions: in vivo. In short, it runs like this:
(§1)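 Rat pharmacokinetics with blood drawn from both the jugular and portal veins after oral dosing, with IV dosing as reference. Absorption is calculated from portal vein drug levels. Oral bioavailability is calculated from jugular vein levels, each compared with levels after IV administration.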

The nature of series [2]: (§2) Oral bioavailability in rat. The class given is ADME, organism-based. Conditions: in vivo. In short, it runs like this:
as §1

For series [3], the system named is Hepatitis C virus. Description: Antiviral activity against HCV 1b infected in human Huh-7 cells after 48hrs by luciferase assay. It is filed as functional, organism-based, Hepacivirus hominis. The following applies: genotype 1b, Huh-7, 48 h. In short, it runs like this:
(§3)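 Subgenomic (NS3-NS5B) luciferase replicon cells for genotype 1a or 1b. The 1b ET line is stably transfected with a firefly luciferase-ubiquitin-neo replicon carrying cell culture adaptive mutations. Cells are seeded at 5 × 10³/well onto compounds in 1% DMSO final. Luciferase is read after 48 h. EC50 comes from an 11-point, 3-fold dilution curve, as % inhibition versus no-compound control, with a four-parameter logistic fit.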

Series [4] has as its system Hepatitis C virus. In words: Antiviral activity against HCV 1a infected in human Huh-7 cells after 48hrs by luciferase assay. The class given is functional, organism-based, Hepacivirus hominis. The following applies: subtype 1a, Huh-7, 48 h. In short, it runs like this: as §3
Series [5] can be described thus: Inhibition of HCV 1a NS3/4A protease by FRET assay. The arrangement: species or system Hepatitis C virus subtype 1a. In short, it runs like this: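 FRET assay with the genotype 1a NS3/4A protease domain and a fluorogenic peptide substrate. Buffer is 50 mM HEPES, 20% sucrose, 5 mM DTT and 0.05% NP-40. Initial rates are read at ex 490/em 520 nm. IC50 values are means of duplicate or triplicate experiments.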

The test system of series [6] is Rattus norvegicus. The series is described as §2. Conditions: in vivo, BLD = below limit of detection. It is filed as ADME, organism-based. An outline of the steps:
as §1

Each structure is given as a SMILES string. Bounds are passed on as bounds.

One may read the bioavailability as dose-corrected exposure relative to a reference, in per cent. A high value points to good availability. Broadly, the EC50 is the concentration needed to bring the measured effect to its halfway point. A high value points to a less potent agent. The IC50 is the concentration that inhibits the measured activity by half. Higher therefore signals weaker potency. As for `O=C(Nc1ccc2c(c1)B(O)OC2)N[C@H]1CCCCC/C=C\[C@@H]2C[C@@]2(C(=O)NS(=O)(=O)C2CC2)NC(=O)C2C[C@@H](OC(=O)N3Cc4cccc(F)c4C3)CN2C1=O` (some centres undefined), in the series listed under Rattus norvegicus [1], the Activity was 0.9%. This molecule also returned a bioavailability in series [2] of 0.5%. Besides, the EC50 stood at 3.7 nM in the series with Hepatitis C virus [3] and 159 nM with Hepatitis C virus [4]. Also, the IC50 in series [5] came to 0.4 nM.
Consider `O=C(N[C@H]1CCCCC/C=C\[C@@H]2C[C@@]2(C(=O)NS(=O)(=O)C2CC2)NC(=O)C2C[C@@H](OC(=O)N3Cc4cccc(F)c4C3)CN2C1=O)Oc1ccc2c(c1)B(O)OC2` (some centres undefined), for which the values for the EC50 in the series on Hepatitis C virus [3] and with Hepatitis C virus [4] were 15 nM and 661 nM, respectively. The same molecule showed an IC50 in series [5] of 1.6 nM.
`O=C(N[C@H]1CCCCC/C=C\[C@@H]2C[C@@]2(C(=O)NS(=O)(=O)C2CC2)NC(=O)C2C[C@@H](OC(=O)N3Cc4cccc(F)c4C3)CN2C1=O)Oc1ccc2c(c1)COB2O` (some centres undefined): the concentration giving a half-maximal response (EC50) is 172 nM in the series with Hepatitis C virus [3] and 3550 nM in the series on Hepatitis C virus [4]. In series [5], half-maximal inhibition (IC50) was put at 2.4 nM.
With `O=C(NCc1ccc2c(c1)B(O)OC2)N[C@H]1CCCCC/C=C\[C@@H]2C[C@@]2(C(=O)NS(=O)(=O)C2CC2)NC(=O)C2C[C@@H](OC(=O)N3Cc4cccc(F)c4C3)CN2C1=O` (some centres undefined), in the series filed under Rattus norvegicus [1], the Activity was 0.6%. Further, the bioavailability in series [2] was 0.7%. In addition, the results for the EC50 in the series on Hepatitis C virus [3] and in the series on Hepatitis C virus [4] were 0.9 nM and 160 nM, respectively. In series [5], this molecule came in with an IC50 of 0.4 nM.
For the molecule `O=C(Nc1cc2c(cc1F)COB2O)N[C@H]1CCCCC/C=C\[C@@H]2C[C@@]2(C(=O)NS(=O)(=O)C2CC2)NC(=O)C2C[C@@H](OC(=O)N3Cc4cccc(F)c4C3)CN2C1=O` (some centres undefined), the EC50 is 1.5 nM in the series with Hepatitis C virus [3] and 35 nM in the series on Hepatitis C virus [4]. The 50% inhibitory concentration (IC50) in series [5] was < 0.2 nM.
As to `CC1OB(O)c2cc(NC(=O)N[C@H]3CCCCC/C=C\[C@@H]4C[C@@]4(C(=O)NS(=O)(=O)C4CC4)NC(=O)C4C[C@@H](OC(=O)N5Cc6cccc(F)c6C5)CN4C3=O)c(F)cc21` (some centres undefined), the results for the EC50 in the series with Hepatitis C virus [3] and in the series with Hepatitis C virus [4] were 1.2 nM and 20 nM, respectively. Moreover, the IC50 in series [5] turned out to be 0.4 nM.
Regarding `COc1cnc(O[C@@H]2CC3C(=O)N[C@]4(C(=O)NS(=O)(=O)C5CC5)C[C@H]4/C=C\CCCCC[C@H](NC(=O)Nc4ccc5c(c4)B(O)OC5)C(=O)N3C2)c2cc(Cl)ccc12` (some centres undefined), the figures for the EC50 in the series with Hepatitis C virus [3] and in the series on Hepatitis C virus [4] were 3.9 nM and 60.3 nM, respectively. In series [5], this molecule returned an IC50 of 0.6 nM.
Regarding `COc1cnc(O[C@@H]2CC3C(=O)N[C@]4(C(=O)NS(=O)(=O)C5CC5)C[C@H]4/C=C\CCCCC[C@H](NC(=O)NCc4ccc5c(c4)B(O)OC5)C(=O)N3C2)c2cc(Cl)ccc12` (some centres undefined), the EC50 with Hepatitis C virus [3] was 3.9 nM; in the series with Hepatitis C virus [4], 50.1 nM. In addition, in series [5], the IC50 turned out to be 0.4 nM.
On to `COc1ccc2c(O[C@@H]3CC4C(=O)N[C@]5(C(=O)NS(=O)(=O)C6CC6)C[C@H]5/C=C\CCCCC[C@H](NC(=O)Nc5ccc6c(c5)B(O)OC6)C(=O)N4C3)cc(-c3nc(C(C)C)cs3)nc2c1C` (some centres undefined), for which the EC50 amounted to 1.2 nM in the series with Hepatitis C virus [3] and 12.5 nM in the series with Hepatitis C virus [4]. This molecule also gave an IC50 in series [5] of 5.6 nM.
In the case of `COc1ccc2c(O[C@@H]3CC4C(=O)N[C@]5(C(=O)NS(=O)(=O)C6CC6)C[C@H]5/C=C\CCCCC[C@H](NC(=O)NCc5ccc6c(c5)B(O)OC6)C(=O)N4C3)cc(-c3nc(C(C)C)cs3)nc2c1C` (some centres undefined), the Activity result in the series filed under Rattus norvegicus [1] (BLD = below limit of detection) was “BLD”. Further, the F entry in the series on Rattus norvegicus [6] was “BLD”. The EC50 with Hepatitis C virus [3] was found to be 0.5 nM; in the series with Hepatitis C virus [4], 4.2 nM. This molecule came in with an IC50 in series [5] of 4.1 nM.
For the molecule `CC(C)(C)OC(=O)N[C@H]1CCCCC/C=C\[C@@H]2C[C@@]2(C(=O)NS(=O)(=O)C2CC2)NC(=O)[C@@H]2C[C@@H](OC(=O)N3Cc4cccc(F)c4C3)CN2C1=O` [DANOPREVIR], the Activity in the series listed under Rattus norvegicus [1] is reported as 17.4%. The bioavailability in series [2] turned out to be 20%. For the same molecule, the figures for the EC50 with Hepatitis C virus [3] and with Hepatitis C virus [4] were 1.1 nM and 1 nM, respectively. The IC50 in series [5] was 0.4 nM.
Turning to `COc1ccc2c(O[C@@H]3C[C@H]4C(=O)N[C@]5(C(=O)NS(=O)(=O)C6CC6)C[C@H]5/C=C\CCCCN(C)C(=O)[C@@H]4C3)cc(-c3nc(C(C)C)cs3)nc2c1C` [SIMEPREVIR], the EC50 in the series with Hepatitis C virus [3] was found to be 1.4 nM; with Hepatitis C virus [4], 2.3 nM. Inhibition in series [5] was half-maximal at 10 nM (IC50).
